The values below come from ChEMBL document CHEMBL1128736, “Synthesis and anti-HIV activity of [AZT]-[TSAO-T] and [AZT]-[HEPT] dimers as potential multifunctional inhibitors of HIV-1 reverse transcriptase” (J Med Chem, 1995).

What all share (assay type): functional, organism-based
Test [1] concerns Human immunodeficiency virus 1. The test is described as follows: Inhibitory effect against HIV-1 replication in CEM cells. The note with it: Human immunodeficiency virus 1, CCRF-CEM. The method in brief:
(§1)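 CEM cells (4×10^5/mL; wild-type CEM/0 or thymidine kinase-deficient CEM/TK⁻) infected with HIV-1 or HIV-2 (ROD) at ~100 CCID50/mL, then mixed 1:1 with serial compound dilutions. After 4 days, virus-induced giant cell formation was scored microscopically. EC50 is the concentration inhibiting virus-induced cytopathicity by 50%.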

Test [2] relates to Human immunodeficiency virus 2. Briefly: Inhibitory effect against HIV-2 replication in CEM cells. The note with it: Human immunodeficiency virus 2, CCRF-CEM. The method in brief: as §1
The subject of test [3] is Human immunodeficiency virus 2. Briefly: Inhibitory effect against HIV-2 replication in CEM /TK-(thymidine kinase deficient) cells. The note with it: Human immunodeficiency virus 2, CCRF-CEM. A digest of the protocol: as §1

Bounds are passed on as bounds.

Usually EC50 stands for the concentration that produces a half-maximal response. Read a low EC50 as greater potency. Turning to `Cc1cn([C@@H]2O[C@H](CO[Si](C)(C)C(C)(C)C)[C@@]3(OS(=O)(=O)C=C3N)[C@H]2O[Si](C)(C)C(C)(C)C)c(=O)n(CCCCCCCCCBr)c1=O`, the EC50 in test [1], in test [2] and in test [3] was greater than 1 µM each time.

In the case of `Cc1cn([C@@H]2O[C@H](CO[Si](C)(C)C(C)(C)C)[C@@]3(OS(=O)(=O)C=C3N)[C@H]2O[Si](C)(C)C(C)(C)C)c(=O)n(CCCCCCCBr)c1=O`, the concentration for a half-maximal effect (EC50) in test [1] was 0.79 µM; in test [2] it was greater than 1 µM; in test [3], greater than 5 µM.

Take `Cc1c(Sc2ccccc2)n(COCCO)c(=O)[nH]c1=O` [HEPT]: the half-maximal effective concentration (EC50) in test [2] and in test [3] was greater than 100 µM in each case.

For the compound `Cc1cn([C@H]2C[C@H](O)[C@@H](CO)O2)c(=O)n(CCCCCCCBr)c1=O`, the EC50 in test [1], in test [2] and in test [3] was greater than 10 µM in each case.

Consider `Cc1cn([C@H]2C[C@H](O)[C@@H](CO)O2)c(=O)n(CCCCCCCn2c(=O)c(C)c(Sc3ccccc3)n(COCCO)c2=O)c1=O`, for which the EC50 in test [1] and in test [2] was greater than 30 µM throughout.

In the case of `Cc1cn([C@@H]2O[C@H](CO[Si](C)(C)C(C)(C)C)[C@@]3(OS(=O)(=O)C=C3N)[C@H]2O[Si](C)(C)C(C)(C)C)c(=O)n(CCCn2c(=O)c(C)cn([C@H]3C[C@H](O)[C@@H](CO)O3)c2=O)c1=O`, the EC50 in test [1] is 0.06 µM; in test [2] it was greater than 4 µM; in test [3], greater than 4 µM.

For the compound `Cc1cn([C@@H]2O[C@H](CO[Si](C)(C)C(C)(C)C)[C@@]3(OS(=O)(=O)C=C3N)[C@H]2O[Si](C)(C)C(C)(C)C)c(=O)n(CCCCCCCCn2c(=O)c(C)cn([C@H]3C[C@H](N=[N+]=[N-])[C@@H](CO)O3)c2=O)c1=O`, the half-maximal effective concentration (EC50) in test [1] was 1.56 µM; in test [2], greater than 100 µM.

Regarding `Cc1cn([C@H]2C[C@H](O)[C@@H](CO)O2)c(=O)[nH]c1=O` [DOXRIBTIMINE], the EC50 in test [1], in test [2] and in test [3] was greater than 40 µM each time.

For the compound `Cc1cn([C@@H]2O[C@H](CO[Si](C)(C)C(C)(C)C)[C@@]3(OS(=O)(=O)C=C3N)[C@H]2O[Si](C)(C)C(C)(C)C)c(=O)n(CCCCCCCn2c(=O)c(C)cn([C@H]3C[C@H](N=[N+]=[N-])[C@@H](CO)O3)c2=O)c1=O`, the figures for the EC50 in test [1] and in test [2] were 1.58 µM and greater than 100 µM, respectively.

In the case of `Cc1cn(C2CC(N=[N+]=[N-])C(CO)O2)c(=O)n(CCCBr)c1=O` (stereo not drawn), the EC50 in test [1] and in test [2] was greater than 50 µM in each case.

Take `Cc1cn([C@H]2C[C@H](O)[C@@H](CO)O2)c(=O)n(CCCCCCn2c(=O)c(C)c(Sc3ccccc3)n(COCCO)c2=O)c1=O`: the concentration for a half-maximal effect (EC50) in test [1] is 79 µM; in test [2], greater than 30 µM.

`Cc1cn(C2CC(N=[N+]=[N-])C(CO)O2)c(=O)n(CCCCCCBr)c1=O` (stereo not drawn) showed a concentration for a half-maximal effect (EC50) in test [3] greater than 45 µM.

`Cc1cn([C@@H]2O[C@H](CO[Si](C)(C)C(C)(C)C)C3(OS(=O)(=O)C=C3N)[C@H]2O[Si](C)(C)C(C)(C)C)c(=O)[nH]c1=O` (stereo partly drawn): the concentration for a half-maximal effect (EC50) was 0.05 µM in test [1], greater than 6 µM in test [2] and greater than 6 µM in test [3].

In the case of `Cc1cn(C2CC(N=[N+]=[N-])C(CO)O2)c(=O)n(CCCCCBr)c1=O` (stereo not drawn), the 50% effective concentration (EC50) is greater than 50 µM in test [1], greater than 50 µM in test [2] and greater than 10 µM in test [3].

Regarding `Cc1cn([C@@H]2O[C@H](CO[Si](C)(C)C(C)(C)C)[C@@]3(OS(=O)(=O)C=C3N)[C@H]2O[Si](C)(C)C(C)(C)C)c(=O)n(CCCCCCn2c(=O)c(C)cn([C@H]3C[C@H](N=[N+]=[N-])[C@@H](CO)O3)c2=O)c1=O`, the EC50 in test [1] was 0.21 µM; in test [2] it was greater than 100 µM; in test [3] it was greater than 100 µM.

With `Cc1cn([C@@H]2O[C@H](CO[Si](C)(C)C(C)(C)C)[C@@]3(OS(=O)(=O)C=C3N)[C@H]2O[Si](C)(C)C(C)(C)C)c(=O)n(CCCCCCCCBr)c1=O`, the concentration giving a half-maximal response (EC50) in test [1], in test [2] and in test [3] was greater than 1 µM throughout.

Turning to `Cc1cn(C2CC(N=[N+]=[N-])C(CO)O2)c(=O)n(CCCCCCCCCBr)c1=O` (stereo not drawn), the EC50 in test [1], in test [2] and in test [3] was greater than 8 µM each time.

As for `Cc1cn([C@@H]2O[C@H](CO[Si](C)(C)C(C)(C)C)[C@@]3(OS(=O)(=O)C=C3N)[C@H]2O[Si](C)(C)C(C)(C)C)c(=O)n(CCCCCCCCCn2c(=O)c(C)cn([C@H]3C[C@H](N=[N+]=[N-])[C@@H](CO)O3)c2=O)c1=O`, the values for the EC50 in test [1], in test [2] and in test [3] were 15.3 µM, greater than 100 µM and greater than 100 µM, respectively.

As to `Cc1cn([C@@H]2O[C@H](CO[Si](C)(C)C(C)(C)C)[C@@]3(OS(=O)(=O)C=C3N)[C@H]2O[Si](C)(C)C(C)(C)C)c(=O)n(CCCCCCBr)c1=O`, the EC50 is 0.47 µM in test [1] and greater than 25 µM in test [2].

In the case of `Cc1cn([C@@H]2O[C@H](CO[Si](C)(C)C(C)(C)C)[C@@]3(OS(=O)(=O)C=C3N)[C@H]2O[Si](C)(C)C(C)(C)C)c(=O)n(CCCBr)c1=O`, the EC50 in test [1] is 0.11 µM; in test [2], greater than 100 µM.

Regarding `Cc1cn([C@@H]2O[C@H](CO[Si](C)(C)C(C)(C)C)[C@@]3(OS(=O)(=O)C=C3N)[C@H]2O[Si](C)(C)C(C)(C)C)c(=O)n(CCCCCCCn2c(=O)c(C)cn([C@H]3C[C@H](O)[C@@H](CO)O3)c2=O)c1=O`, the EC50 in test [1] is 0.22 µM; in test [2], greater than 4 µM.

Turning to `Cc1cn(C2CC(N=[N+]=[N-])C(CO)O2)c(=O)n(CCCCCCn2c(=O)c(C)c(Sc3ccccc3)n(COCCO)c2=O)c1=O` (stereo not drawn), the EC50 in test [1], in test [2] and in test [3] was greater than 5 µM in each case.

Turning to `Cc1cn([C@@H]2O[C@H](CO[Si](C)(C)C(C)(C)C)[C@@]3(OS(=O)(=O)C=C3N)[C@H]2O[Si](C)(C)C(C)(C)C)c(=O)n(CCCCn2c(=O)c(C)cn([C@H]3C[C@H](N=[N+]=[N-])[C@@H](CO)O3)c2=O)c1=O`, the EC50 is 0.2 µM in test [1], greater than 100 µM in test [2] and greater than 100 µM in test [3].

On to `Cc1cn([C@@H]2O[C@H](CO[Si](C)(C)C(C)(C)C)[C@@]3(OS(=O)(=O)C=C3N)[C@H]2O[Si](C)(C)C(C)(C)C)c(=O)n(CCCCCn2c(=O)c(C)cn([C@H]3C[C@H](N=[N+]=[N-])[C@@H](CO)O3)c2=O)c1=O`, for which the EC50 was 0.22 µM in test [1], greater than 100 µM in test [2] and greater than 100 µM in test [3].

Regarding `Cc1cn(C2CC(N=[N+]=[N-])C(CO)O2)c(=O)n(CCCCCCCCBr)c1=O` (stereo not drawn), the EC50 in test [1], in test [2] and in test [3] was greater than 8 µM in each case.

As for `Cc1c(Sc2ccccc2)n(COCCO)c(=O)n(CCCCCCCBr)c1=O`, the EC50 in test [1], in test [2] and in test [3] was greater than 8 µM in each case.

Take `Cc1c(Sc2ccccc2)n(COCCO)c(=O)n(CCCCCCBr)c1=O`: the 50% effective concentration (EC50) in test [3] was greater than 8 µM.

Consider `Cc1cn(C2CC(N=[N+]=[N-])C(CO)O2)c(=O)n(CCCCCCCn2c(=O)c(C)c(Sc3ccccc3)n(COCCO)c2=O)c1=O` (stereo not drawn), for which the half-maximal effective concentration (EC50) in test [1] and in test [2] was greater than 5 µM throughout.

`Cc1cn([C@H]2C[C@H](N=[N+]=[N-])[C@@H](CO)O2)c(=O)[nH]c1=O` [ZIDOVUDINE]: the EC50 in test [1] is 0.011 µM; in test [2], 0.011 µM; in test [3], greater than 35 µM.

On to `Cc1cn([C@@H]2O[C@H](CO[Si](C)(C)C(C)(C)C)[C@@]3(OS(=O)(=O)C=C3N)[C@H]2O[Si](C)(C)C(C)(C)C)c(=O)n(CCCn2c(=O)c(C)cn([C@H]3C[C@H](N=[N+]=[N-])[C@@H](CO)O3)c2=O)c1=O`, for which the EC50 in test [1] is 0.1 µM; in test [2] it was greater than 100 µM; in test [3] it was greater than 100 µM.

Regarding `Cc1cn([C@@H]2O[C@H](CO[Si](C)(C)C(C)(C)C)[C@@]3(OS(=O)(=O)C=C3N)[C@H]2O[Si](C)(C)C(C)(C)C)c(=O)n(CCCCCCn2c(=O)c(C)cn([C@H]3C[C@H](O)[C@@H](CO)O3)c2=O)c1=O`, the EC50 in test [1] was 0.55 µM; in test [2] it was greater than 4 µM.
